Reference: ChEMBL document CHEMBL1275591, “Cellular pharmacodynamics of the novel biaryloxazolidinone radezolid: studies with infected phagocytic and nonphagocytic cells, using Staphylococcus aureus, Staphylococcus epidermidis, Listeria monocytogenes, and Legionella pneumophila” (Antimicrob Agents Chemother, 2010)
In brackets after ≈: the same amount, converted by molar mass.

Assays:
Staphylococcus aureus [1] = assay: Bacteriostatic activity against linezolid-susceptible Staphylococcus aureus SA238 after 24 hrs; format: functional
Outline: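 Extracellular concentration-response in Mueller-Hinton broth over 24 h. Change in CFU was fitted to a sigmoidal function, and the apparent static concentration (Cs) was derived from the fit.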

Staphylococcus aureus [2] = assay: Antimicrobial activity against Staphylococcus aureus ATCC 25923 assessed as log reduction in bacterial count at 1 mg/L after 5 hrs; format: functional
Outline: (§1)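 Time-course test with S. aureus ATCC 25923, either in Mueller-Hinton broth or after phagocytosis by THP-1 cells. Samples were taken over a 5 h incubation with drug at 1 mg/liter. Read-out was the change in CFU relative to the initial inoculum, reported as means.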

Staphylococcus aureus [3] = assay: Antimicrobial activity against Linezolid resistant hospital acquired methicillin-resistant Staphylococcus aureus SA238L after 24 hrs; format: functional
Staphylococcus aureus [4] = assay: Antimicrobial activity against linezolid-susceptible Staphylococcus aureus SA040 infected in THP1 cells after 24 hrs; format: functional, organism-based; settings: SA040, THP-1, 24 h
Outline: (§2)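 Bacteria were phagocytosed by human THP-1 macrophage-like cells, then exposed to a range of drug concentrations for a fixed time: 24 h for S. aureus, S. epidermidis and L. monocytogenes, 48 h for L. pneumophila. Change in CFU versus the initial inoculum was fitted with a sigmoidal curve to give Emin, Emax (relative maximal efficacy), EC50 and static concentration (Cs).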

Staphylococcus aureus [5] = assay: Antimicrobial activity against methicillin-resistant, vancomycin intermediate Staphylococcus aureus NRS52 after 24 hrs; format: functional; settings: NRS52, 24 h
Staphylococcus aureus [6] = assay: Antimicrobial activity against Staphylococcus aureus ATCC 25923 infected in THP-1 cells assessed as log reduction in bacterial count at 1 mg/L after 5 hrs; format: functional; outline: as §1
Staphylococcus aureus [7] = assay: Antimicrobial activity against hospital acquired methicillin-resistant, vancomycin resistant Staphylococcus aureus VRS2 after 24 hrs; format: functional; settings: VRS2, 24 h
Staphylococcus aureus [8] = assay: Antimicrobial activity against linezolid-susceptible Staphylococcus aureus SA238 infected in HUVEC cells assessed as log reduction in bacterial count after 24 hrs; format: functional
Outline: (§3)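 S. aureus was internalized by adherent nonphagocytic cells: Calu-3, HUVEC, keratinocytes on collagen-coated wells, osteoblasts, or rat embryo fibroblasts. Inoculum was 5 × 10^7 to 1 × 10^8 bacteria/ml with 2 h phagocytosis (HUVEC: 2 × 10^6/ml, 1 h). Cells were then exposed to graded drug concentrations for 24 h. CFU change versus the original inoculum was fitted sigmoidally for Emax and Cs.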

Staphylococcus aureus [9] = assay: Bacteriostatic activity against linezolid-resistant Staphylococcus aureus SA238L infected in HUVEC cells after 24 hrs; format: functional
Outline: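 HUVEC were grown in endothelial growth medium on gelatin-treated flasks. They were infected with 2 × 10^6 bacteria/ml for 1 h phagocytosis, then exposed 24 h to graded antibiotic concentrations. CFU change from the initial inoculum was fitted to a sigmoidal curve to obtain the static concentration (Cs).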

Staphylococcus aureus [10] = assay: Antimicrobial activity against linezolid-resistant Staphylococcus aureus SA238L infected in THP1 cells after 24 hrs; format: functional, organism-based; settings: THP-1, 24 h; outline: as §2
Staphylococcus aureus [11] = assay: Antimicrobial activity against hospital acquired methicillin-resistant Staphylococcus aureus ATCC 33591 after 24 hrs; format: functional; settings: ATCC 33591, 24 h
Staphylococcus aureus [12] = assay: Antimicrobial activity against methicillin-susceptible Staphylococcus aureus ATCC 25923 after 24 hrs; format: functional; settings: ATCC 25923, 24 h
Staphylococcus aureus [13] = assay: Antimicrobial activity against linezolid-resistant Staphylococcus aureus SA238L infected in rat fibroblast cells assessed as log reduction in bacterial count after 24 hrs; format: functional; outline: as §3
Staphylococcus aureus [14] = assay: Bacteriostatic activity against linezolid-susceptible Staphylococcus aureus SA040 infected in THP1 cells after 24 hrs; format: functional, THP-1
Outline: (§4)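 Human THP-1 myelomonocytic (macrophage-like) cells infected with S. aureus, then exposed 24 h to a range of antibiotic concentrations. CFU change was measured against the initial inoculum. A sigmoidal dose-response curve was fitted to give Emin, Emax and EC50, and the apparent static concentration (Cs) was taken from the fit.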

Staphylococcus aureus [15] = assay: Antimicrobial activity against linezolid-susceptible Staphylococcus aureus SA238 infected in THP1 cells at pH 7.4 after 24 hrs; format: functional, organism-based; settings: SA238, THP-1, 24 h
Staphylococcus aureus [16] = assay: Antimicrobial activity against hospital acquired methicillin-resistant Staphylococcus aureus SA238 after 24 hrs; format: functional; settings: SA238, 24 h
Staphylococcus aureus [17] = assay: Bacteriostatic activity against linezolid-susceptible Staphylococcus aureus ATCC 33591 infected in THP1 cells after 24 hrs; format: functional, THP-1; outline: as §4
Staphylococcus aureus [18] = assay: Antimicrobial activity against linezolid-resistant Staphylococcus aureus SA238L infected in THP1 cells assessed as log reduction in bacterial count after 24 hrs; format: functional, THP-1; outline: as §2
Staphylococcus aureus [19] = assay: Bacteriostatic activity against linezolid-resistant Staphylococcus aureus SA238L infected in human osteoblasts cells after 24 hrs; format: functional
Outline: (§5)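 Adherent nonphagocytic cells were infected at 5 × 10^7 to 1 × 10^8 bacteria/ml with 2 h phagocytosis. Cells used: Calu-3 bronchial epithelium grown in uncoated flasks, neonatal foreskin keratinocytes on collagen-coated wells, primary human osteoblasts, and primary rat embryo fibroblasts. Antibiotic was then given over a concentration range for 24 h. Cs came from a sigmoidal fit of CFU change.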

Staphylococcus aureus [20] = assay: Bacteriostatic activity against linezolid-resistant Staphylococcus aureus SA238L infected in THP1 cells after 24 hrs; format: functional, THP-1; outline: as §4
Staphylococcus aureus [21] = assay: Bacteriostatic activity against linezolid-susceptible Staphylococcus aureus SA238 infected in THP1 cells at pH 7.4 after 24 hrs; format: functional, THP-1
[22] = tested on: Staphylococcus epidermidis; assay: Antimicrobial activity against Staphylococcus epidermidis infected in THP1 cells after 24 hrs; format: functional, organism-based; settings: THP-1, 24 h; outline: as §2
[23] = tested on: Staphylococcus epidermidis; assay: Bacteriostatic activity against Staphylococcus epidermidis infected in THP1 cells after 24 hrs; format: functional, THP-1; outline: as §2
Staphylococcus aureus [24] = assay: Antimicrobial activity against linezolid-resistant Staphylococcus aureus SA238L infected in HUVEC cells assessed as log reduction in bacterial count after 24 hrs; format: functional; outline: as §3
Staphylococcus aureus [25] = assay: Antimicrobial activity against methicillin-resistant, vancomycin intermediate Staphylococcus aureus NRS18 after 24 hrs; format: functional; settings: NRS18, 24 h
[26] = Ratio of drug level for cellular to extracellular region of Staphylococcus aureus infected human osteoblast at 4 mg/liter after 2 hrs; format: ADME, cell-based
Outline: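 Cells were exposed to [14C]radezolid for 2 or 24 h. Cell-associated drug in lysates was measured by liquid scintillation counting (detection limit 0.003 mg/liter; linear 0.01–0.78 mg/liter). Content was normalised to cell protein (Lowry). It was converted to apparent cellular concentration at 5 μl per mg protein and expressed relative to the extracellular concentration.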

Staphylococcus aureus [27] = assay: Antimicrobial activity against linezolid-susceptible Staphylococcus aureus SA238 after 24 hrs; format: functional, organism-based; settings: SA238, 24 h
Staphylococcus aureus [28] = assay: Antimicrobial activity against linezolid-susceptible Staphylococcus aureus SA238 infected in THP1 cells after 24 hrs; format: functional, organism-based; settings: SA238, THP-1, 24 h; outline: as §2
Staphylococcus aureus [29] = assay: Antimicrobial activity against linezolid-susceptible Staphylococcus aureus ATCC 25923 infected in THP1 cells assessed as log reduction in bacterial count after 24 hrs; format: functional, THP-1; outline: as §2
Staphylococcus aureus [30] = assay: Antimicrobial activity against Staphylococcus aureus infected in THP1 cells after 24 hrs; format: functional, organism-based; settings: THP-1, 24 h; outline: as §2
Staphylococcus aureus [31] = assay: Antimicrobial activity against linezolid-resistant Staphylococcus aureus SA040L infected in THP1 cells assessed as log reduction in bacterial count after 24 hrs; format: functional, THP-1; outline: as §2
Staphylococcus aureus [32] = assay: Bacteriostatic activity against linezolid-resistant Staphylococcus aureus SA238L infected in Calu-3 cells after 24 hrs; format: functional; outline: as §5
Legionella pneumophila = assay: Antimicrobial activity against Legionella pneumophila ATCC 33153 after 48 hrs; format: functional; settings: ATCC 33153, 48 h
Staphylococcus aureus [33] = assay: Bacteriostatic activity against Staphylococcus aureus infected in THP1 cells after 24 hrs; format: functional, THP-1; outline: as §2

CC(=O)NC[C@H]1CN(c2ccc(-c3ccc(CNCc4cnn[nH]4)cc3)c(F)c2)C(=O)O1 [RADEZOLID] showed an Activity (Staphylococcus aureus [1]) of 0.52 mg/L, a log10cfu (Staphylococcus aureus [2]) of 2 and an MIC (Staphylococcus aureus [3]) of 2 µg/mL (≈ 4.56 µM). It also gave an EC50 (Staphylococcus aureus [4]) of 0.09 µg/mL (≈ 0.205 µM), an MIC (Staphylococcus aureus [5]) of 2 µg/mL (≈ 4.56 µM) and a log10cfu (Staphylococcus aureus [6]) of 0.5. It also gave an MIC (Staphylococcus aureus [7]) of 2 µg/mL (≈ 4.56 µM), a log10cfu (Staphylococcus aureus [8]) of 0.6 and an Activity (Staphylococcus aureus [9]) of 0.6 mg/L. For the same compound, the EC50 (Staphylococcus aureus [10]) was 0.29 µg/mL (≈ 0.661 µM), the MIC (Staphylococcus aureus [11]) was 0.5 µg/mL (≈ 1.14 µM) and the MIC (Staphylococcus aureus [12]) was 0.25 µg/mL (≈ 0.57 µM). It also gave a log10cfu (Staphylococcus aureus [13]) of 0.6, an Activity (Staphylococcus aureus [14]) of 0.21 mg/L and an EC50 (Staphylococcus aureus [15]) of 0.31 µg/mL (≈ 0.707 µM). It also gave an MIC (Staphylococcus aureus [16]) of 0.5 µg/mL (≈ 1.14 µM), an Activity (Staphylococcus aureus [17]) of 0.56 mg/L and a log10cfu (Staphylococcus aureus [18]) of -0.77. The Activity (Staphylococcus aureus [19]) was 0.6 mg/L, the Activity (Staphylococcus aureus [20]) was 0.97 mg/L and the Activity (Staphylococcus aureus [21]) was 1.04 mg/L. For the same compound, the EC50 [22] was 1.51 µg/mL (≈ 3.44 µM), the Activity [23] was 0.03 mg/L and the log10cfu (Staphylococcus aureus [24]) was 0.6. It also gave an MIC (Staphylococcus aureus [25]) of 0.25 µg/mL (≈ 0.57 µM), a Ratio [26] of 9.8 and an EC50 (Staphylococcus aureus [27]) of 0.16 µg/mL (≈ 0.365 µM). The EC50 (Staphylococcus aureus [28]) was 0.16 µg/mL (≈ 0.365 µM), the log10cfu (Staphylococcus aureus [29]) was -0.57 and the EC50 (Staphylococcus aureus [30]) was 0.24 µg/mL (≈ 0.547 µM). It also gave a log10cfu (Staphylococcus aureus [31]) of -0.66, an Activity (Staphylococcus aureus [32]) of 0.6 mg/L and an MIC (Legionella pneumophila) of 0.5 µg/mL (≈ 1.14 µM). It also gave an Activity (Staphylococcus aureus [33]) of 0.91 mg/L.
